Source: ChEMBL document CHEMBL4308900, “Synthesis and identification of 2,4-bisanilinopyrimidines bearing 2,2,6,6-tetramethylpiperidine-N-oxyl as potential Aurora A inhibitors” (Bioorg Med Chem, 2019)
Activity calls are given as the source filed them. No cut-off for these calls is given here.

Experiments:
LoVo = test: Antiproliferative activity against human LoVo cells after 48 hrs by MTT assay; format: functional
Outline: (§1)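 MTT assay: cells attached 4–6 h at 37 °C, 5% CO2, then exposed 48 h to graded concentrations from DMSO stocks; 5 mg/mL MTT added for 4 h, formazan dissolved in DMSO, absorbance at 490 nm. GI50 from log plot of percent of control versus concentration; mean of three independent experiments.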

HeLa [1] = test: Antiproliferative activity against human HeLa cells after 48 hrs by MTT assay; format: functional; outline: as §1
Aurora kinase B = Aurora kinase B (Homo sapiens, UniProt Q96GD4); test: Inhibition of Aurora B (unknown origin) using kemptide acetate salt as substrate after 30 mins by kinase-Glo luminescence method
Chain of Aurora kinase B (Q96GD4 whole entry): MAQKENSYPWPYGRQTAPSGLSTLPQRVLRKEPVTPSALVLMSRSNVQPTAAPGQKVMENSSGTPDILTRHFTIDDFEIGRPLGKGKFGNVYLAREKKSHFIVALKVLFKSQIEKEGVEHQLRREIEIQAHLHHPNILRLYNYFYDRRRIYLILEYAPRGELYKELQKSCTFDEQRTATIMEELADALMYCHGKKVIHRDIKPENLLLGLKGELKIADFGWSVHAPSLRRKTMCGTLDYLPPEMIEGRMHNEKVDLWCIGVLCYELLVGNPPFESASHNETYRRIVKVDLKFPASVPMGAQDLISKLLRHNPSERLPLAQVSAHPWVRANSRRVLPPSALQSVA

Aurora kinase A = molecular target: T1, Aurora kinase A (Homo sapiens, UniProt O14965); test: Inhibition of Aurora A (unknown origin) using kemptide acetate salt as substrate after 30 mins by kinase-Glo luminescence method
T1 sequence (O14965 whole entry): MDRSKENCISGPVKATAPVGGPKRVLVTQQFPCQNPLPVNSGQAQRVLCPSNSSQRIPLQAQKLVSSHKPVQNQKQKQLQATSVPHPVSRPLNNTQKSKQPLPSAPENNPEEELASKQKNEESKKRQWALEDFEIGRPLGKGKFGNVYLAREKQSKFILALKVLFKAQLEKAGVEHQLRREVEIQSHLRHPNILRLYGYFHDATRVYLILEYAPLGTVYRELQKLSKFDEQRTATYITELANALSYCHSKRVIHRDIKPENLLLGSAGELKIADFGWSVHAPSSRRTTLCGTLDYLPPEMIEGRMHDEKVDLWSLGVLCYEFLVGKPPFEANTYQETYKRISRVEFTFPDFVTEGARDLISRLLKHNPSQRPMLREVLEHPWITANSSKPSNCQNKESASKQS

A549 = test: Antiproliferative activity against human A549 cells after 48 hrs by MTT assay; format: functional; outline: as §1
HepG2 = test: Antiproliferative activity against human HepG2 cells after 48 hrs by MTT assay; format: functional; outline: as §1
HeLa [2] = test: Cell cycle arrest in human HeLa cells assessed as accumulation at G1 phase at 5 uM after 12 hrs by propidium iodide staining-based flow cytometric analysis (reference value: 70.68%); format: functional
Outline: (§2)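 HeLa cells exposed 12 h to 1 or 5 μM compound diluted from DMSO (DMSO control), fixed, stained with propidium iodide; DNA content measured by flow cytometry and G1, S, G2/M fractions calculated from the DNA histogram.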

HeLa [3] = test: Cell cycle arrest in human HeLa cells assessed as decrease in cyclin B1 protein expression at 5 uM after 12 hrs by Western blot analysis; format: functional, cell-based
Outline: (§3)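 HeLa cells treated 12 h (0.1, 1, 5 μM for apoptosis proteins); lysed in Tris pH 7.5/NP-40/SDS buffer with protease inhibitors, equal protein on 10% SDS-PAGE, PVDF, 5% BSA block, primary antibodies overnight at 4 °C, β-actin loading control; mean ± SD.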

HeLa [4] = test: Cell cycle arrest in human HeLa cells assessed as decrease in cdc2 protein expression at 5 uM after 12 hrs by Western blot analysis; format: functional, cell-based; outline: as §3
HeLa [5] = test: Induction of microtubule disruption in human HeLa cells at 1 uM after 24 hrs by DAPI staining based immunofluorescence microscopic analysis; format: functional, cell-based
Outline: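 HeLa cells on coverslips treated 24 h (0.1 or 1 μM; DMSO control); fixed in 4% paraformaldehyde, permeabilised in 0.1% Triton X-100 with 2% BSA, anti-α-tubulin overnight at 4 °C, FITC secondary 2 h room temperature, DAPI for DNA; confocal imaging.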

HeLa [6] = test: Cell cycle arrest in human HeLa cells assessed as accumulation at S phase at 5 uM after 12 hrs by propidium iodide staining-based flow cytometric analysis (reference value: 5.74%); format: functional; outline: as §2
HeLa [7] = test: Cell cycle arrest in human HeLa cells assessed as accumulation at G2/M phase at 5 uM after 12 hrs by propidium iodide staining-based flow cytometric analysis (reference value: 23.57%); format: functional; outline: as §2

SMILES | GI50 (LoVo) [µM] | GI50 (HeLa [1]) [µM] | IC50 (Aurora kinase B) [µM] | IC50 (Aurora kinase A) [µM] | GI50 (A549; A549, 48 h) [µM] | GI50 (HepG2; HepG2, 48 h) [µM] | GI50 (A549) [µM] | GI50 (HepG2) [µM] | Activity (HeLa [2]) [%] | Activity (HeLa [3]) | Activity (HeLa [4]) | Activity (HeLa [5]) | Activity (HeLa [6]) [%] | Activity (HeLa [7]) [%]
CC1(C)CC(NC(=O)c2ccc(Nc3ncc([N+](=O)[O-])c(Nc4ccc(Cl)cc4)n3)cc2)CC(C)(C)N1[O] | 27.8 | 33.3 | 0.00034 | 0.00161 | 5.6 | 13 | – | – | – | – | – | – | – | –
CC1(C)CC(NC(=O)c2ccc(Nc3ncc([N+](=O)[O-])c(Nc4ccc(O)cc4)n3)cc2)CC(C)(C)N1[O] | 43.8 | 34.3 | 0.0035 | 0.00059 | 14.3 | 21.5 | – | – | – | – | – | – | – | –
CC1(C)CC(NC(=O)c2ccc(Nc3nc(Nc4ccc(C(=O)O)cc4)ncc3Br)cc2)CC(C)(C)N1[O] | > 100 | > 100 | – | – | – | – | > 100 | 35.8 | – | – | – | – | – | –
CC1(C)CC(NC(=O)c2ccc(Nc3ncc([N+](=O)[O-])c(Nc4cccc(O)c4)n3)cc2)CC(C)(C)N1[O] | 39.6 | 36.5 | 0.0035 | 0.00014 | 13.2 | 21.7 | – | – | – | – | – | – | – | –
CC1(C)CC(NC(=O)c2ccc(Nc3ncc(Br)c(Nc4ccccc4Cl)n3)cc2)CC(C)(C)N1[O] | 3.2 | 9.6 | 0.00267 | 0.00046 | 3.8 | 2.1 | – | – | – | – | – | – | – | –
CC1(C)CC(NC(=O)c2ccc(Nc3ncc([N+](=O)[O-])c(Nc4ccc(C(=O)Nc5cccc(Cl)c5)cc4)n3)cc2)CC(C)(C)N1[O] | 39.6 | 49.5 | 0.027 | 0.00011 | 14.2 | 12.5 | – | – | – | – | – | – | – | –
CC1(C)CC(NC(=O)c2ccc(Nc3ncc([N+](=O)[O-])c(Nc4ccccc4Cl)n3)cc2)CC(C)(C)N1[O] | 35.2 | 53.1 | 0.00329 | 0.00186 | 2.8 | 3.7 | – | – | – | – | – | – | – | –
CC1(C)CC(NC(=O)c2ccc(Nc3ncc([N+](=O)[O-])c(Nc4ccc(C(=O)Nc5ccc(Cl)cc5)cc4)n3)cc2)CC(C)(C)N1[O] | 46.3 | 53 | 0.00067 | 0.02 | 17.2 | 24.1 | – | – | – | – | – | – | – | –
Cc1cc(Nc2cc(N3CCN(C)CC3)nc(Sc3ccc(NC(=O)C4CC4)cc3)n2)n[nH]1 | 45.3 | 46.2 | – | – | – | – | 35.8 | 53.3 | 34.4 | Active | Active | inactive | 26.6 | 39
CC1(C)CC(NC(=O)c2ccc(Nc3ncc(Cl)c(Nc4ccccc4Cl)n3)cc2)CC(C)(C)N1[O] | 3.2 | 10.2 | 0.00029 | 0.00019 | 3.6 | 1.6 | – | – | – | – | – | – | – | –
CC1(C)CC(NC(=O)c2ccc(Nc3nc(Nc4ccc(C(=O)O)cc4)ncc3[N+](=O)[O-])cc2)CC(C)(C)N1[O] | 27.4 | 27.3 | – | – | – | – | 29.6 | 11.8 | – | – | – | – | – | –
CC1(C)CC(NC(=O)c2ccc(Nc3nc(Nc4ccc(C(=O)O)cc4)ncc3Cl)cc2)CC(C)(C)N1[O] | 56.6 | 56.5 | – | – | – | – | > 100 | 48.2 | – | – | – | – | – | –
CC1(C)CC(NC(=O)c2ccc(Nc3ncc(F)c(Nc4ccccc4Cl)n3)cc2)CC(C)(C)N1[O] | 2.7 | 8.4 | 0.00111 | 0.00018 | 2.3 | 1.2 | – | – | – | – | – | – | – | –
CC1(C)CC(NC(=O)c2ccc(Nc3ncc([N+](=O)[O-])c(Nc4ccc(C(=O)Nc5ccccc5Cl)cc4)n3)cc2)CC(C)(C)N1[O] | 28.5 | 23.2 | 0.00307 | 0.00548 | 2.5 | 3.4 | – | – | – | – | – | – | – | –
CC1(C)CC(NC(=O)c2ccc(Nc3ncc([N+](=O)[O-])c(Nc4cccc(Cl)c4)n3)cc2)CC(C)(C)N1[O] | 67.8 | 43.2 | 0.0195 | 0.00062 | 31.3 | 42.1 | – | – | – | – | – | – | – | –
CN1CCC(NC(=O)c2ccc(Nc3ncc(F)c(Nc4ccc(C(=O)Nc5ccccc5Cl)cc4)n3)cc2)CC1 | 12.4 | 11.3 | 0.0491 | 0.00228 | 8.9 | 13.4 | – | – | – | – | – | – | – | –
CC1(C)CC(NC(=O)c2ccc(Nc3ncc([N+](=O)[O-])c(Nc4ccccc4O)n3)cc2)CC(C)(C)N1[O] | 28.3 | 13.9 | 0.0113 | 0.0085 | 11.2 | 3.7 | – | – | – | – | – | – | – | –
CC1(C)CC(NC(=O)c2ccc(Nc3nc(Nc4ccc(C(=O)O)cc4)ncc3F)cc2)CC(C)(C)N1[O] | 65.3 | 21.3 | – | – | – | – | 18.5 | 26.8 | – | – | – | – | – | –
